CSN inh: blocks human CSN-mediated cullin deneddylation | Q92905 | Purified CSN, SCF-Nedd8-OG deneddylation, fluorescence polarization | inhibition, % at 12.5 µM | actives 0.38% (n = 360,000) | AID 651999;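 active = pattern-corrected inhibition above about 35%, with an unprinted fluorescence ratio check between 0.5 and 1.5, limit read from the data, passing the limit was not always enough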
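Assay system: purified human Csn5 enzyme expressed in HEK293T cells; measure: % inhibition; also added: SCFSkp2-Nedd8OG substrate at 10 nM final; technique: fluorescence polarization; times: reaction 90 min, room temperature; medium: Tris buffer pH 7.5, NaCl, DTT, Tween-20, trehalose, ovalbumin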
Rpn11 block: blocks the human proteasome subunit Rpn11; O00487; inhibition, % at 20 µM; actives 0.59% (n = 360,000); human 26S proteasome, Ub4-pepOG fluorescence polarization; 20S core pre-blocked with epoxomicin;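 active = inhibition at 20 µM, scaled to each plate's controls, above about 33%, limit read from the data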
HNF4A DNA FP: change in binding of human HNF4 alpha to DNA; actives 0.3% (n = 360,000); activity change, % at 10 µM; P41235; HNF4a-FITC DNA binding, fluorescence polarization, 1 h; in the data active = activity change above about 30%, passing the limit was not always enough
Target sequence (P41235 whole entry, looked up): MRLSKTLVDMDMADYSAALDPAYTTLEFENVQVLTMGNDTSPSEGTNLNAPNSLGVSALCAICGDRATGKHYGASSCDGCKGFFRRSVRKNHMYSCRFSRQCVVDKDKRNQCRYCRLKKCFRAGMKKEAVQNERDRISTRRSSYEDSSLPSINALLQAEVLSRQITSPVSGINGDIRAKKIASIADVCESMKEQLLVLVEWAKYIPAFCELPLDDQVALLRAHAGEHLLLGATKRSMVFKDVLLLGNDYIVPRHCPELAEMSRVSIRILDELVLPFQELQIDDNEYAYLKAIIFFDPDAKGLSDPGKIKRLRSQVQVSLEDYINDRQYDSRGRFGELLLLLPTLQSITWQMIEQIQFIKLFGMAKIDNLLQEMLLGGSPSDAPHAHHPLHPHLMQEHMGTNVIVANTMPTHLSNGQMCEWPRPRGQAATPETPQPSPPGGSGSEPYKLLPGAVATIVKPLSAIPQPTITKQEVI
TPT1 inhibitor: inhibitors of Candida albicans tRNA 2'-phosphotransferase TPT1; recombinant caTPT1, FP RNA substrate dephosphorylation; inhibition, % at 5 µM; actives 0.81% (n = 300,000); AID 1962;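 active = inhibition above the mean of all tested compounds plus 3 SD, set per screening campaign, cut at about 24% in these data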
SENP1 FRET inh: blocks the human SENP1 SUMO protease catalytic domain | Q9P0U3 | recombinant SENP1 catalytic domain, CyPet-SUMO1-YPet FRET cleavage | inhibition, % at 10 µM | actives 0.21% (n = 360,000) | AID 624204;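 active = inhibition at least 30% at 10 µM, raw YFP signal under a set limit, fluorescence ratio 0.5 to 1.5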
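Assay system – human recombinant His6-tagged SENP1 catalytic domain enzyme · Input – SENP1 enzyme, 20 pM final · Buffer or medium – Tris pH 8 buffer plus EDTA, NaCl, BME, BSA, NP40, catalase · Schedule – 50 min reaction at room temperature · Technique – FRET read of cyan and yellow fluorescence · Control set – no-enzyme wells low, DMSO-plus-enzyme wells high control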
caTPT1 confirm: TPT1 (C. albicans) inhibition, confirmation; shares compounds with TPT1 inhibitor; recombinant caTPT1, fluorescence polarization, RNase T1 coupled; inhibition, % at 5 µM; actives 74% (n = 2,400); AID 2149;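 active = inhibition above the primary screen limit, the mean inhibition of all tested compounds plus 3 SD, cut at about 25% in these data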
RNase T1 counter: RNase T1 inhibition in TPT1 counter-screen. inhibition, % at 5 µM. AID 2153. shares compounds with TPT1 inhibitor. actives 83% (n = 2,400). RNase T1 cleavage, fluorescence polarization, 1536-well;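 active = inhibition above the solvent-only control well mean plus 3 SD, limit set per screening run, cut at about 23% in these data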;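 also: inhibitors block cleavage so intact labeled substrate keeps polarization high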
Target sequence (P00651 whole entry, looked up): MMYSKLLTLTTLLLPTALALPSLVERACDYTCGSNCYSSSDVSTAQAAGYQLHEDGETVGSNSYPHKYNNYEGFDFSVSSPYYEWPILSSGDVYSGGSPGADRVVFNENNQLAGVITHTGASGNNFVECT
Rpn11 inh conf: confirmation of human proteasome Rpn11 inhibitors; actives 29% (n = 1,900); AID 602318; shares compounds with Rpn11 block; purified human 26S proteasome, Ub4-pepOG fluorescence polarization; proteasome pretreated with epoxomicin; inhibition, % at 20 µM
MMP-2 counter-1: counter-screen for RPN11 inhibitors: inhibition of human MMP-2; shares compounds with Rpn11 block; AID 602330; recombinant MMP-2, FRET peptide cleavage fluorescence; inhibition, % at 20 µM; actives 4% (n = 1,900);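 also: human MMP-2 activated beforehand with APMA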
Thrombin inh: thrombin (bovine) inhibition counter-screen; shares compounds with Rpn11 block; bovine thrombin cleavage of Ub4-pepOG, fluorescence polarization; inhibition, % at 20 µM; actives 13% (n = 1,900); AID 602333;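 active = mean inhibition at least 40% at 20 µM, or signal 3 deviations below plate average, so some actives read negative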
CSN5 deneddyl: Csn5 (human) deneddylation inhibition, single-concentration validation; shares compounds with CSN inh; Csn5 deneddylation of SCF-Nedd8OG, fluorescence polarization, 90 min; inhibition, % at 16.6 µM; actives 62% (n = 540); AID 720654; in the data active = inhibition above about 50%
MMP-2 counter-2: counter-screen for CSN deneddylation inhibitors: human MMP-2 inhibition; shares compounds with CSN inh; recombinant MMP-2, FRET substrate fluorescence, 60 min; inhibition, % at 16.6 µM; actives 33% (n = 540);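 active = corrected plate-normalized z-score of 5 or more, or -5 or less, or inhibition of 15% or more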
Thrombin cntr: blocks bovine thrombin in a CSN deneddylation counter-screen. AID 720656. bovine thrombin cleavage of Ub4-pepOG, fluorescence polarization. inhibition, % at 16.6 µM. actives 49% (n = 540). shares compounds with CSN inh;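 active = inhibition at or above a set limit, with a fluorescence interference ratio between 0.5 and a set maximum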
Large screens that a line does not name were inactive (follow-up assays come after a bar, where shown). The list is not random: actives were taken first. Their share in the collection is about 1.6%. Rule as the data show it, unless noted: active = inhibition above about 40%; inactive = the rest.

Nc1c(/C=C2/C=CC(=O)C(O)=C2)c(=O)nc2sc(CC(=O)N3CCCCC3)nn12	none (not shown: Rpn11 block)
COc1cc2cc3c(N)c(C(=O)Nc4sc(C)c(C)c4C#N)sc3nc2cc1OC	CSN inh 73.8, Rpn11 block 84.1, TPT1 inhibitor 36.2 | caTPT1 confirm 38.8 | RNase T1 counter 49.4 | Rpn11 inh conf 48.2 | MMP-2 counter-1 inactive | Thrombin inh inactive | CSN5 deneddyl 81.7 | MMP-2 counter-2 inactive | Thrombin cntr inactive
Cc1ccc(S(=O)(=O)NC(C)CCc2ccccc2)cc1C(N)=O (centres undefined)	none
COc1ccc([C@H]2N[C@]3(CCCN(Cc4ccc(C)cc4)C3=O)[C@H]3C(=O)N(Cc4ccccc4)C(=O)[C@@H]23)cc1	none (no result: TPT1 inhibitor)
COc1cc(/C=C(\C#N)C(=O)c2ccc(O)c(O)c2)cc(I)c1O	CSN inh active, TPT1 inhibitor 129.2 (not shown: Rpn11 block) | caTPT1 confirm 180.3 | RNase T1 counter 160.9 | CSN5 deneddyl inactive | MMP-2 counter-2 -106.0 | Thrombin cntr inactive
CC(C)OC(=O)CN1C(=O)S/C(=C/c2ccc(N3CCCCC3)o2)C1=O	CSN inh 51, TPT1 inhibitor 180 (not shown: Rpn11 block) | caTPT1 confirm active | RNase T1 counter 179 | CSN5 deneddyl 73 | MMP-2 counter-2 -114 | Thrombin cntr inactive
Cc1ccc(-c2cc(=O)c3cc(Cl)ccc3[nH]2)cc1	none (no result: CSN inh, Rpn11 block, HNF4A DNA FP, SENP1 FRET inh)
Cc1cc(/C=C2\SC(=S)NC2=O)c(C)n1-c1cccc(O)c1	CSN inh 65.9, HNF4A DNA FP 97.3, TPT1 inhibitor 89.6 (not shown: Rpn11 block) | caTPT1 confirm 85.1 | RNase T1 counter 98.3 | CSN5 deneddyl inactive | MMP-2 counter-2 19.2 | Thrombin cntr 65.8
CCOC(=O)c1sc(=NC(=O)c2ccccc2)n(C)c1C	none
CC1=C(C(=O)N2CCOCC2)CC(CC(=O)NCCc2ccccn2)C(=O)N1Cc1ccc(C(C)(C)C)cc1 (centres undefined)	none (no result: TPT1 inhibitor)
Cc1cc(/C=C2\SC(=S)N(C)C2=O)c(C)n1-c1ccc(O)cc1	CSN inh 50.8, HNF4A DNA FP 79.1, TPT1 inhibitor 120.2 (not shown: Rpn11 block) | caTPT1 confirm 128.8 | RNase T1 counter 129.1 | CSN5 deneddyl 181.4 | MMP-2 counter-2 inactive | Thrombin cntr 62.2
O=C1NC(=Nc2ccccc2)S/C1=C/c1cccnc1	none
O=c1[nH]c(=S)[nH]c2c1C(c1ccc(Br)cc1)c1c([nH]c(=S)[nH]c1=O)O2	CSN inh 83.9, Rpn11 block 140.7, TPT1 inhibitor 81.7 | caTPT1 confirm inactive | RNase T1 counter inactive | Rpn11 inh conf 49.0 | MMP-2 counter-1 inactive | Thrombin inh inactive | CSN5 deneddyl 50.1 | MMP-2 counter-2 32.6 | Thrombin cntr 84.8
CCOC(=O)C1=C(C)N=c2s/c(=C/c3ccc(OCC(=O)O)c(OC)c3)c(=O)n2C1c1ccc(Cl)cc1 (centres undefined)	CSN inh 40.4, Rpn11 block 52.9, TPT1 inhibitor 41.8 | caTPT1 confirm 59.9 | RNase T1 counter 71.8 | Rpn11 inh conf 92.7 | MMP-2 counter-1 inactive | Thrombin inh inactive | CSN5 deneddyl 85.3 | MMP-2 counter-2 inactive | Thrombin cntr inactive
C=CCN1C(=O)/C(=C\C=C2\N(C)c3ccccc3C2(C)C)SC1=S	CSN inh 72.4, TPT1 inhibitor 116.4 (not shown: Rpn11 block) | caTPT1 confirm 120.3 | RNase T1 counter 115.0 | CSN5 deneddyl 116.6 | MMP-2 counter-2 -34.8 | Thrombin cntr inactive
CCOC(=O)c1c(NC(=O)CC(C)C)sc(C(C)=O)c1C	none
Cc1occc1C(=O)/C(C#N)=C/c1ccc(O)c(Br)c1	CSN inh 40.2, Rpn11 block 142.9, TPT1 inhibitor 112.9 | caTPT1 confirm 169.4 | RNase T1 counter 160.8 | Rpn11 inh conf 116.5 | MMP-2 counter-1 inactive | Thrombin inh 101.4 | CSN5 deneddyl inactive | MMP-2 counter-2 inactive | Thrombin cntr 57.1
COc1cc(/C=C2/CC/C(=C/c3ccc(O)c(OC)c3)C2=O)ccc1O	CSN inh 47, HNF4A DNA FP 48, TPT1 inhibitor 113 (not shown: Rpn11 block) | caTPT1 confirm 117 | RNase T1 counter 119 | CSN5 deneddyl 62 | MMP-2 counter-2 inactive | Thrombin cntr 72
O=C(N=C1SC2CS(=O)(=O)CC2N1Cc1ccccc1)C1CC1 (centres undefined)	none (no result: TPT1 inhibitor)
COc1ccc(Cl)cc1NC(=O)COC(=O)C1COc2ccccc2O1 (centres undefined)	none (no result: TPT1 inhibitor)
COC1=C/C(=C/c2c(N)n3cc(C)sc3nc2=O)C=CC1=O	CSN inh 77.7, HNF4A DNA FP 66.3, TPT1 inhibitor 81.4 (not shown: Rpn11 block) | caTPT1 confirm 127.3 | RNase T1 counter 128.4 | CSN5 deneddyl 65.9 | MMP-2 counter-2 inactive | Thrombin cntr 62.2
Cc1cc(/C=C2/SC(=S)N(c3cccc(Cl)c3)C2=O)c(C)n1-c1cccnc1	CSN inh 47.4, HNF4A DNA FP 43.0, TPT1 inhibitor 114.0 | caTPT1 confirm 88.5 | RNase T1 counter 98.6 | CSN5 deneddyl 127.7 | MMP-2 counter-2 inactive | Thrombin cntr inactive
COC(=O)CN1C(=S)N(c2ccc(OC)cc2)C(=O)/C1=C/c1ccc(N2CCOCC2)cc1	CSN inh 36, HNF4A DNA FP 61, TPT1 inhibitor 151 (not shown: Rpn11 block) | caTPT1 confirm 116 | RNase T1 counter 123 | CSN5 deneddyl 175 | MMP-2 counter-2 inactive | Thrombin cntr inactive
Cc1ccc2nc(/C(C#N)=C/c3ccc(O)c(O)c3)[nH]c2c1	CSN inh 58.6, TPT1 inhibitor 55.8 (not shown: Rpn11 block) | caTPT1 confirm 77.0 | RNase T1 counter 84.3 | CSN5 deneddyl 50.3 | MMP-2 counter-2 inactive | Thrombin cntr 61.8

From PubChem BioAssay
